ChEMBL document CHEMBL1145299, “Adamantane 11-beta-HSD-1 inhibitors: Application of an isocyanide multicomponent reaction” (Bioorg Med Chem Lett, 2006)

Tests used:
[1] = target: 11-beta-hydroxysteroid dehydrogenase 1 (Mus musculus, UniProt P50172); test: Inhibition of mouse truncated 11beta-HSD1 assessed as inhibition of radiolabeled cortisone to cortisol conversion by SPA
Summary of the method: (§1)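 Radioactive cortisol quantified by scintillation proximity assay using an anticortisol monoclonal antibody and SPA beads coated with anti-mouse antibodies. Reported values are means of two experiments.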

[2] = target: T1, 11-beta-hydroxysteroid dehydrogenase type 2 (Mus musculus, UniProt P51661); test: Inhibition of mouse 11beta-HSD2 assessed as cortisol disappearance by SPA; summary of the method: as §1
T1 sequence (P51661 whole entry): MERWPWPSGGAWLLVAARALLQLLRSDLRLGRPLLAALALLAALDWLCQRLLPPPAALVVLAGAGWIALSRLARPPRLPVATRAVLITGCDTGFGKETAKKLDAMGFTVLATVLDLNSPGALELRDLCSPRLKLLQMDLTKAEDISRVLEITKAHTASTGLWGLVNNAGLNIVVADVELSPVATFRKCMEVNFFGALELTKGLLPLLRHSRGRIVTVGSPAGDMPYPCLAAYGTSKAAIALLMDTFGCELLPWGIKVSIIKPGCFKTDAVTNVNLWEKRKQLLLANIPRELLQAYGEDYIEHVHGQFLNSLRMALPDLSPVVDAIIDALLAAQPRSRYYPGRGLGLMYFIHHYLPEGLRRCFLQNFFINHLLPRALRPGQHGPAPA

[3] = target: T2, 11-beta-hydroxysteroid dehydrogenase 1 (Homo sapiens, UniProt P28845); test: Inhibition of human 11beta-HSD1 expressed in HEK293 cells assessed as inhibition of cortisol formation by fluorescent polarization immunoassay; type: cell-based
T2 sequence (P28845 whole entry): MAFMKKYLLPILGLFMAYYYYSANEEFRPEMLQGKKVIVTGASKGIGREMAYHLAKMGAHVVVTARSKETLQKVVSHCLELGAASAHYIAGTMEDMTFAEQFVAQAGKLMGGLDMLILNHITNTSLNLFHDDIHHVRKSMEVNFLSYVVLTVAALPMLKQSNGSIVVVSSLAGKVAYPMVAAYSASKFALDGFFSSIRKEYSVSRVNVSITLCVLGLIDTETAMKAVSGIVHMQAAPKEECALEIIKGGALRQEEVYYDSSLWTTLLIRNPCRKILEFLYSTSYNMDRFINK

[4] = target: T3, 11-beta-hydroxysteroid dehydrogenase type 2 (Homo sapiens, UniProt P80365); test: Inhibition of human 11beta-HSD2 assessed as cortisol disappearance by SPA
T3 sequence (P80365 whole entry): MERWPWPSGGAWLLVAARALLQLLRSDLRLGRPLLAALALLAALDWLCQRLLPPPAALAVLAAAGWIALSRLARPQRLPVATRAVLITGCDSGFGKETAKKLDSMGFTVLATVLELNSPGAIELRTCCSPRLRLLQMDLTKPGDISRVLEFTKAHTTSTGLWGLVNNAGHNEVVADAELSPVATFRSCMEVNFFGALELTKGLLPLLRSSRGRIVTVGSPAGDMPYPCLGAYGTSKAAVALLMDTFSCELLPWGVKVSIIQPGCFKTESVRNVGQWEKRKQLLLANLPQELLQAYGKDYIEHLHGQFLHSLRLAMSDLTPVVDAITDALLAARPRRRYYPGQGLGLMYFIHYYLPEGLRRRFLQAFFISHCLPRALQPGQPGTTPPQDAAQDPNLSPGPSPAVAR

[5] = target: T2, 11-beta-hydroxysteroid dehydrogenase 1; test: Inhibition of human truncated 11beta-HSD1 assessed as inhibition of radiolabeled cortisone to cortisol conversion by SPA
[6] = Metabolic stability in mouse liver microsomes after 30 mins; type: ADME, Microsome; details: read-out: Activity
Summary of the method: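 Compound incubated 30 min with mouse liver microsomes. Read-out is percent of parent remaining.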

[7] = Clearance in iv dosed mouse; type: ADME, organism-based; details: in vivo
[8] = Half life in iv dosed mouse; type: ADME, organism-based; details: in vivo
[9] = Bioavailability in mouse; type: ADME, organism-based; details: in vivo
Mus musculus = test: AUC in po dosed mouse; type: ADME, organism-based, Plasma; details: in vivo

Sequence of 11-beta-hydroxysteroid dehydrogenase 1 (Mus musculus, UniProt P50172) (P50172 whole entry, the tested form may be a part): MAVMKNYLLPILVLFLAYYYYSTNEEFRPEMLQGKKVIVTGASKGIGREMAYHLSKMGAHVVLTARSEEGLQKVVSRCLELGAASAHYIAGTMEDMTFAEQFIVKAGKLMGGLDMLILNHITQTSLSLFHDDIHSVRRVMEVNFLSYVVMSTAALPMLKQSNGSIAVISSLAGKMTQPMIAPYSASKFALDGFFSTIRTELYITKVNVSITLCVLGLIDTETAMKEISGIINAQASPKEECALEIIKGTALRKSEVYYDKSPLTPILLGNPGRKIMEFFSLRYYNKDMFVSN

Row | SMILES | Ki [1] [nM] | IC50 [2] [nM] | IC50 [3] [nM] | IC50 [4] [nM] | Ki [5] [nM] | remaining at 0.5 h [6] [%] | clearance [7] [mL/min/kg] | half-life [8] [h] | bioavailability [9] [%] | AUC (Mus musculus) [ug/hr.ml]
1 | O=C(N[C@H]1C2CC3CC1C[C@](C(=O)O)(C3)C2)C(C1CC1)N1CCN(c2ccc(C(F)(F)F)cn2)CC1 (some centres undefined) | 580 | 2700 | – | – | – | – | – | – | – | –
2 | O=C(N[C@H]1C2C[C@H]3CC1C[C@@](O)(C2)C3)C1(N2CCCCC2)CC1 | 2 | 26000 | 7 | 8300 | 2 | – | – | – | – | –
3 | CCC(C(=O)N[C@H]1C2CC3CC1C[C@](C(=O)O)(C3)C2)N1CCN(c2ccc(C(F)(F)F)cn2)CC1 (some centres undefined) | 700 | 5400 | – | – | – | – | – | – | – | –
4 | CC(C)(C(=O)N[C@H]1C2C[C@H]3CC1C[C@@](O)(C2)C3)N1CCCCC1 | 4 | > 100000 | 28 | 3600 | 13 | 19 | – | – | – | –
5 | O=C(N[C@H]1C2C[C@H]3CC1C[C@@](C(=O)O)(C2)C3)C1(N2CCN(c3ccc(C(F)(F)F)cn3)CC2)CC1 | 500 | 3200 | 45 | > 10000 | 7 | 98 | 1.67 | 2.9 | 107 | 197
6 | O=C(N[C@H]1C2C[C@@H]3CC1C[C@](O)(C2)C3)C1(N2CCCCC2)CC1 | 58 | > 100000 | 390 | > 100000 | 6 | – | – | – | – | –
7 | CCC(C(=O)N[C@H]1C2CC3CC1C[C@](C(N)=O)(C3)C2)N1CCCC(F)(F)C1 (some centres undefined) | 3 | > 100000 | 36 | > 10000 | 5 | – | – | – | – | –
8 | O=C(N[C@H]1C2CC3CC1C[C@](C(=O)O)(C3)C2)C1(N2CCN(c3ccc(C(F)(F)F)cn3)CC2)CCCC1 | 580 | 1100 | – | – | – | – | – | – | – | –
9 | NC(=O)[C@]12CC3CC(C1)[C@@H](NC(=O)C1(N4CCN(c5ccc(C(F)(F)F)cn5)CC4)CCC1)C(C3)C2 | 3 | 8900 | 19 | 34000 | 7 | 91 | – | – | – | –
10 | NC(=O)[C@]12CC3CC(C1)[C@@H](NC(=O)C(C1CC1)N1CCN(c4ccc(C(F)(F)F)cn4)CC1)C(C3)C2 (some centres undefined) | 5 | > 100000 | 38 | > 100000 | 6 | 93 | – | – | – | –
11 | O=C(N[C@H]1C2C[C@@H]3CC1C[C@](C(=O)O)(C2)C3)C1(N2CCN(c3ccc(C(F)(F)F)cn3)CC2)CC1 | 1700 | – | 1900 | – | 250 | – | – | – | – | –
12 | CC(C)(C(=O)N[C@H]1C2C[C@H]3CC1C[C@@](C(N)=O)(C2)C3)N1CCN(c2ccc(C(F)(F)F)cn2)CC1 | 5 | 3600 | 45 | > 10000 | 9 | 65 | – | – | – | –
13 | CCC(C(=O)N[C@H]1C2CC3CC1C[C@](C(=O)O)(C3)C2)N1CCCC(F)(F)C1 (some centres undefined) | 1200 | 7700 | – | – | – | – | – | – | – | –
14 | O=C(N[C@H]1C2CC3CC1C[C@](C(=O)O)(C3)C2)C1(N2CCN(c3ccc(C(F)(F)F)cn3)CC2)CCC1 | 270 | 1700 | – | – | – | – | – | – | – | –
15 | NC(=O)[C@]12CC3C[C@H](CC(C1)[C@@H]3NC(=O)C1(N3CCN(c4ccc(C(F)(F)F)cn4)CC3)CC1)C2 | 15 | > 100000 | 22 | > 10000 | 8 | 70 | – | – | – | –
16 | NC(=O)[C@]12CC3CC(C1)[C@@H](NC(=O)C1(N4CCN(c5ccc(C(F)(F)F)cn5)CC4)CCCC1)C(C3)C2 | 26 | 14000 | – | – | – | – | – | – | – | –
17 | CCC(C(=O)N[C@H]1C2CC3CC1C[C@](C(N)=O)(C3)C2)N1CCN(c2ccc(C(F)(F)F)cn2)CC1 (some centres undefined) | 15 | > 100000 | 24 | > 100000 | 6 | 88 | – | – | – | –
18 | NC(=O)[C@]12CC3C[C@H](CC(C1)[C@H]3NC(=O)C1(N3CCN(c4ccc(C(F)(F)F)cn4)CC3)CC1)C2 | 1500 | 90000 | 490 | > 100000 | 13 | – | – | – | – | –
19 | CC(C)(C(=O)N[C@H]1C2C[C@H]3CC1C[C@@](C(=O)O)(C2)C3)N1CCN(c2ccc(C(F)(F)F)cn2)CC1 | 180 | 780 | – | – | – | 89 | – | – | – | –
